Experimental data: article PMC8435006 (ACS infectious diseases, 2021)

Columns and labels:
VIM-2 (B1 MBL) = conditions: read-out: Ki against VIM-2; MMTZs; same protocol; ref 6 (Rossi et al); cited from earlier work
IMP-1 (B1 MBL) = conditions: read-out: Ki against IMP-1; MMTZs; same protocol; ref 6 (Rossi et al); cited from earlier work
L1 (B3 MBL) = L1 (B3 MBL) (Stenotrophomonas maltophilia, UniProt P52700); assay: Ki by imipenem hydrolysis, purified recombinant L1; format: biochemical; conditions: read-out: Ki against L1; MMTZs; imipenem substrate, 30 °C, pH 7.5, 20 μM ZnSO4
Outline: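 Steady-state imipenem hydrolysis by purified L1 (2 nM final) at 30 °C, followed as the absorbance decrease at 300 nm (Δε300 = −9000 M−1cm−1). Buffer was 10 mM HEPES pH 7.5, 200 mM NaCl, 50 mg/L BSA and 20 μM ZnSO4. Inhibitor came from a DMSO stock diluted into buffer, and enzyme was added last. Rates from slopes were fitted to a competitive inhibition model for Ki.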

Sfh-I (B2 MBL) = Sfh-I (B2 MBL) (Serratia fonticola, UniProt Q9RMI1); assay: Ki by imipenem hydrolysis, purified recombinant Sfh-I; format: biochemical; conditions: ratio of Ki values
Outline: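 Sfh-I (2 nM final) hydrolysing imipenem at 30 °C, monitored at 300 nm under steady-state conditions in 10 mM HEPES pH 7.5, 200 mM NaCl, 50 mg/L BSA, with no added zinc. Reactions were started by adding enzyme to the substrate plus inhibitor (DMSO stock diluted in buffer). Ki came from competitive-model fits of the rates, and the fold value is the ratio of Ki values.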

NDM-1 (B1 MBL) = conditions: read-out: Ki against NDM-1; MMTZs; same protocol; ref 6 (Rossi et al); cited from earlier work
CphA = conditions: read-out: Ki against CphA; captopril isomers; ref Table S1; cited from earlier work
[1] = test system: E. coli DH10B expressing NDM-1; assay: Imipenem MIC potentiation, broth microdilution, NDM-1 producer; format: cell-based; conditions: 100 μg/mL MMTZ; E. coli DH10B producing NDM-1
[2] = test system: E. coli DH10B expressing Sfh-I; assay: Imipenem MIC potentiation, broth microdilution, Sfh-I producer; format: cell-based; conditions: 100 μg/mL MMTZ; E. coli DH10B producing Sfh-I
[3] = test system: E. coli DH10B expressing L1; assay: Imipenem MIC potentiation, broth microdilution, L1 producer; format: cell-based
[4] = 50 μg/mL inhibitor, L1-expressing E. coli DH10B
[5] = 100 μg/mL MMTZ, E. coli DH10B producing L1

L1 (B3 MBL), sequence (P52700 34-290): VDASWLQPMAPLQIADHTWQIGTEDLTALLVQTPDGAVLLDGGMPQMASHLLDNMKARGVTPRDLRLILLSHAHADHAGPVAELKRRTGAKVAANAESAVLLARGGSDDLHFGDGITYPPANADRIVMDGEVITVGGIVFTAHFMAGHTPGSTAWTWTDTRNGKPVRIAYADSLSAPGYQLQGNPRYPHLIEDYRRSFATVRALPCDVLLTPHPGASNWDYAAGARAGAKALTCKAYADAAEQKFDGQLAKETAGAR

SMILES	Ki (VIM-2 (B1 MBL)) [nM]	Ki (IMP-1 (B1 MBL)) [nM]	Ki (L1 (B3 MBL)) [nM]	Fold less potent against Sfh-I than L-anti-1a (Sfh-I (B2 MBL))	Ki (NDM-1 (B1 MBL)) [nM]	Ki (CphA) [nM]	Reduction of imipenem MIC [1]	Reduction of imipenem MIC [2]	Reduction of imipenem MIC [3, 4]	Reduction of imipenem MIC [3, 5]
CCOC(=O)[C@@]1(CS)N[C@@H](C(=O)O)CS1 [D-anti-1a]	390 ± 40	1300 ± 100	4000 ± 500	125 – 800 fold	2500 ± 500	–	–	–	–	–
CCOC(=O)[C@@]1(CS)N[C@@H](C(=O)O)C(C)(C)S1 [D-anti-1b]	900 ± 100	930 ± 80	1400 ± 200	125 – 800 fold	3100 ± 300	–	–	–	–	–
C[C@H](CS)C(=O)N1CCC[C@@H]1C(=O)O [D-captopril]	–	–	–	–	–	72000	–	–	–	–
CCOC(=O)[C@]1(CS)N[C@@H](C(=O)O)C(C)(C)S1 [D-syn-1b]	1900 ± 100	2000 ± 200	4000 ± 600	–	600 ± 50	–	least effect	least effect	four-fold	least effect
CCOC(=O)[C@]1(CS)N[C@H](C(=O)O)CS1 [L-anti-1a]	380 ± 50	1000 ± 200	10000 ± 800	–	5200 ± 700	–	4 fold	4 fold	–	4 fold
CCOC(=O)[C@]1(CS)N[C@H](C(=O)O)C(C)(C)S1 [L-anti-1b]	750 ± 90	460 ± 50	20000 ± 2000	–	440 ± 60	–	–	–	four-fold	–
C[C@H](CS)C(=O)N1CCC[C@H]1C(=O)O [L-captopril]	–	–	–	–	–	950000	–	–	–	–
CCOC(=O)[C@@]1(CS)N[C@H](C(=O)O)C(C)(C)S1 [L-syn-1b]	3600 ± 400	6000 ± 600	28000 ± 3000	–	8000 ± 1000	–	–	–	four-fold	–
